Results published in ChEMBL document CHEMBL1140058, “Synthesis of new sulfonyl pyrrolidine derivatives as matrix metalloproteinase inhibitors” (Bioorg Med Chem, 2008).

Columns and labels:
[1] = target: 72 kDa type IV collagenase (Homo sapiens, UniProt P08253); assay: Inhibition of MMP2 by microtiter plate fluorimetric assay; details: in the assay text read “spectrophotometric” for “fluorimetric”
In short: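 Enzyme and compound preincubated 30 min at 37 °C in 50 mM sodium borate buffer, pH 8.5. Substrate was added for a further 60 min at 37 °C, then 0.03% picrylsulfonic acid for 20 min at room temperature. Absorbance was read at 450 nm. The no-compound well was taken as 100% and the enzyme-only well as blank. Inhibition % = (OD100% − ODcompound)/(OD100% − ODblank) × 100.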

Aminopeptidase N = Aminopeptidase N (Homo sapiens, UniProt P15144); assay: Inhibition of APN by spectrophotometric assay
Aminopeptidase N, sequence (P15144 whole entry): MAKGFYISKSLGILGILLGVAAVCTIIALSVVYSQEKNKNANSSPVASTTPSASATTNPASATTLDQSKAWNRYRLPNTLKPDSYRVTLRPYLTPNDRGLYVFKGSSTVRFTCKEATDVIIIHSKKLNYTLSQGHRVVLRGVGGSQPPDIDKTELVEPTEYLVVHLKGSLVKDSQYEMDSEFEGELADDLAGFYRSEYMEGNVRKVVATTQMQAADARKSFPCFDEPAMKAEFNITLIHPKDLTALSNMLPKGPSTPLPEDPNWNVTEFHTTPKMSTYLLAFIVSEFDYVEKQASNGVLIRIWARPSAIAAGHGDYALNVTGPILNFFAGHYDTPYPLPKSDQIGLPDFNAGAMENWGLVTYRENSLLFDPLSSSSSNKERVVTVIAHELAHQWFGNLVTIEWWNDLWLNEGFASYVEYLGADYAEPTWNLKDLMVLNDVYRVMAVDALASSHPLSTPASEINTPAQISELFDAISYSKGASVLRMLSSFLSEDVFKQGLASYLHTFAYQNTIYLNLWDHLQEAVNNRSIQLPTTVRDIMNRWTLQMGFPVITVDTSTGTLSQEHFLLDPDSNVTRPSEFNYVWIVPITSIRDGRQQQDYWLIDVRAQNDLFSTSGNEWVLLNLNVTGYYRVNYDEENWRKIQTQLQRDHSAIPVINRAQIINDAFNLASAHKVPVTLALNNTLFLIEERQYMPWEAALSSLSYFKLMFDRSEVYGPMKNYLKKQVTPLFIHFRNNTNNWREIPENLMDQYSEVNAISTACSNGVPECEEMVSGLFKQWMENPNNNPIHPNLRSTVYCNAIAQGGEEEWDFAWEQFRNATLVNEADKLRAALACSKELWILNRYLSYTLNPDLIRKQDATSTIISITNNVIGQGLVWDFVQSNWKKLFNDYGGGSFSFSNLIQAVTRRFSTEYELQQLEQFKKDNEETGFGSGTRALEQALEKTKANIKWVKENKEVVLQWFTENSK
In short: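 Enzyme and compound preincubated 30 min at 37 °C in 50 mM sodium phosphate buffer, pH 7.2. L-leucine p-nitroanilide substrate was then added for a further 60 min at 37 °C, and absorbance was read at 405 nm. The no-compound well was taken as 100% and the enzyme-only well as blank. Inhibition % = (OD100% − ODcompound)/(OD100% − ODblank) × 100.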

72 kDa type IV collagenase, sequence (P08253 whole entry): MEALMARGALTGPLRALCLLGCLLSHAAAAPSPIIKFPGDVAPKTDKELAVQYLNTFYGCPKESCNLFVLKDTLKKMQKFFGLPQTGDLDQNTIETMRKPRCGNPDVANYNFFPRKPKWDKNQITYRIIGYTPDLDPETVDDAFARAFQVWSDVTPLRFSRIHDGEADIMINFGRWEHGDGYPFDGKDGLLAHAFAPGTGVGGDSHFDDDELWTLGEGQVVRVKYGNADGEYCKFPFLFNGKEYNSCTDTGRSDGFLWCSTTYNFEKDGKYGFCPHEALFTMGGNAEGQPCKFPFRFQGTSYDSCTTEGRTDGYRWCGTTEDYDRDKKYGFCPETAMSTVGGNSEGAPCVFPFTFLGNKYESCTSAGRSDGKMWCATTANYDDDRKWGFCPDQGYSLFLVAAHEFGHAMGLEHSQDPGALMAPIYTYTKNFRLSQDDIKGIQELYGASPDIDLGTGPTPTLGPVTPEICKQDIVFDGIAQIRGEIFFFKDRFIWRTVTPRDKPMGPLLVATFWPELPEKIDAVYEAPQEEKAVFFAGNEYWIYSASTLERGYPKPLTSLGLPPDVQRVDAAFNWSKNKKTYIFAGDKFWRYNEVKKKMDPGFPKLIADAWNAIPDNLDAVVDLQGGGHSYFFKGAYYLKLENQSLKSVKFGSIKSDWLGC

Row | Structure (SMILES) | IC50 [1] | IC50 (Aminopeptidase N)
1 | COC(=O)[C@@H]1C[C@@H](OC(=O)c2ccc(Cl)cc2)CN1S(=O)(=O)c1ccc(C)cc1 | 2.2 µM | 51.2 µM
2 | COC(=O)[C@@H]1C[C@@H](OS(C)(=O)=O)CN1S(=O)(=O)c1ccccc1 | 1.3 µM | 39.5 µM
3 | Cc1ccc(S(=O)(=O)N2C[C@H](O)C[C@H]2C(=O)NO)cc1 | 0.002 µM | 21.7 µM
4 | COC(=O)[C@@H]1C[C@@H](OC(=O)/C=C/c2ccccc2)CN1S(C)(=O)=O | 0.5 µM | 114 µM
5 | COC(=O)[C@@H]1C[C@@H](OS(=O)(=O)c2ccc(C)cc2)CN1S(C)(=O)=O | 0.2 µM | 68.9 µM
6 | COC(=O)[C@@H]1C[C@@H](OS(C)(=O)=O)CN1S(C)(=O)=O | 8.9 µM | 31.6 µM
7 | COC(=O)[C@@H]1C[C@@H](OC(=O)c2ccccc2)CN1S(=O)(=O)c1ccccc1 | 3.5 µM | 43.8 µM
8 | COC(=O)[C@@H]1C[C@@H](OS(=O)(=O)c2ccc(C)cc2)CN1S(=O)(=O)c1ccccc1 | 0.04 µM | 61.3 µM
9 | COC(=O)[C@@H]1C[C@@H](OC(=O)c2ccc(Cl)cc2)CN1S(=O)(=O)c1ccccc1 | 2.7 µM | 36.4 µM
10 | COC(=O)[C@@H]1C[C@@H](OS(C)(=O)=O)CN1S(=O)(=O)c1ccc(C)cc1 | 0.2 µM | 41.4 µM
11 | COC(=O)[C@@H]1C[C@@H](OC(=O)/C=C/c2ccccc2)CN1S(=O)(=O)c1ccc(C)cc1 | 0.04 µM | 169 µM
12 | CS(=O)(=O)N1C[C@H](O)C[C@H]1C(=O)NO | 0.02 µM | 26.3 µM
13 | COC(=O)[C@@H]1C[C@@H](OS(=O)(=O)c2ccc(C)cc2)CN1S(=O)(=O)c1ccc(C)cc1 | 0.007 µM | 101 µM
14 | COC(=O)[C@@H]1C[C@@H](OC(=O)c2ccc(Cl)cc2)CN1S(C)(=O)=O | 1.5 µM | 47.5 µM
15 | COC(=O)[C@@H]1C[C@@H](OC(=O)/C=C/c2ccccc2)CN1S(=O)(=O)c1ccccc1 | 0.09 µM | 135 µM
16 | COC(=O)[C@@H]1C[C@@H](OS(=O)(=O)c2ccccc2)CN1S(C)(=O)=O | 0.7 µM | 28.4 µM
17 | COC(=O)[C@@H]1C[C@@H](OS(=O)(=O)c2ccccc2)CN1S(=O)(=O)c1ccccc1 | 0.01 µM | 47.3 µM
18 | COC(=O)[C@@H]1C[C@@H](OC(=O)c2ccccc2)CN1S(=O)(=O)c1ccc(C)cc1 | 3.2 µM | 24.8 µM
19 | O=C(NO)[C@@H]1C[C@@H](O)CN1S(=O)(=O)c1ccccc1 | 0.004 µM | 33.5 µM
20 | COC(=O)[C@@H]1C[C@@H](OC(=O)c2ccccc2)CN1S(C)(=O)=O | 5.2 µM | 53.6 µM
21 | COC(=O)[C@@H]1C[C@@H](OS(=O)(=O)c2ccccc2)CN1S(=O)(=O)c1ccc(C)cc1 | 0.05 µM | 74.6 µM
